Experimental data reported in ChEMBL document CHEMBL4732027, “Pyridazinone derivatives as potential anti-inflammatory agents: synthesis and biological evaluation as PDE4 inhibitors” (RSC Med Chem, 2021).
Calls of active or inactive are those of the source. The rule behind the calls is not given here.

Key:
[1] = target: T1, 3',5'-cyclic-AMP phosphodiesterase 4B (Homo sapiens, UniProt Q07343); test: Inhibition of recombinant human PDE-4B expressed in Escherichia coli at 20 uM using cAMP as substrate incubated for 60 mins by PDE4 assay kit method relative to control
T1 sequence (Q07343 whole entry): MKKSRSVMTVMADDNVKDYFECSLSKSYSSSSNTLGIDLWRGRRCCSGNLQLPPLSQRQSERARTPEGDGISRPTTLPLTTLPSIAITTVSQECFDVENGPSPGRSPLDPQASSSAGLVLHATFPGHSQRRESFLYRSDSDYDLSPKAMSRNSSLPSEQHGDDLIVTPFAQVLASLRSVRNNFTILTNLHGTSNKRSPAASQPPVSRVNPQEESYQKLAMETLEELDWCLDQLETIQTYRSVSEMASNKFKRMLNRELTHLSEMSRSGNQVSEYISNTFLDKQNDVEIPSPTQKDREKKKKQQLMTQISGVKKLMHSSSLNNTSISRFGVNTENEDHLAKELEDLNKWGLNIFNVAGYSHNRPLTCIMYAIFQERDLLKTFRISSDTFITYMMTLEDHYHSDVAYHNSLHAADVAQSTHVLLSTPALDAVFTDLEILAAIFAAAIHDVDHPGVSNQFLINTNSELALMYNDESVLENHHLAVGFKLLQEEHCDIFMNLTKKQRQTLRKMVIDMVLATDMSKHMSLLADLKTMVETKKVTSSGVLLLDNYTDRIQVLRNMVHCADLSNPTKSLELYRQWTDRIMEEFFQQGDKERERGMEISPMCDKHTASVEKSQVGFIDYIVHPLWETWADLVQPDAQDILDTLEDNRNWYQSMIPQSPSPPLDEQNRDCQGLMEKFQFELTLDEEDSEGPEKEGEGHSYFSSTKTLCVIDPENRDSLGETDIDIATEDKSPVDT
In short: (§1)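 Human recombinant PDE4 expressed in E. coli, incubated with cAMP and 5'-nucleotidase in 10 mM Tris-HCl pH 7.4 at 30 °C for 60 min. Released phosphate detected colorimetrically after 30 min colour development. IC50 from five concentrations by nonlinear regression; mean of two or three independent runs, each in triplicate.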

[2] = test system: Macrophage; test: Antiinflammatory activity against human PBMC derived primary macrophages assessed as reduction in LPS-induced IL-8 level at 10 uM incubated for 24 hrs by ELISA relative to control; format: functional
In short: (§2)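 Macrophages from human blood PBMCs, differentiated 24 h with 25 ng/mL M-CSF, non-adherent cells removed. Stimulated 24 h with 10 ng/mL E. coli LPS in 0.5% DMSO, with compound at 5–50 µM. Supernatant cytokines measured by sandwich ELISA against a recombinant standard curve. Detection limits: IL-1β 3.9, IL-6 and TNF-α 7.8, IL-8 15.7 pg/mL. Cells from 8 donors; Kruskal–Wallis then Wilcoxon–Mann–Whitney tests.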

[3] = test system: Mus musculus; test: Antiinflammatory activity in BALB/cJRj mouse air pouch model assessed as decrease in LPS-stimulated monocyte recruitment in air pouch at 20 uM, sc measured after 6 hrs by flow cytometry analysis (reference value: 1.9); format: functional
In short: (§3)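 Seven-week-old BALB/cJRj mice. Dorsal subcutaneous air pouch made under isoflurane with 3 mL filtered air on day 0, refilled day 3. On day 7, 2 mL LPS (10 ng/mL) in 0.5% DMSO with compound at 2, 20 or 200 µM injected into the pouch; controls got 0.5% DMSO in saline. After 6 h, exudate collected by lavage with 2 mL 5 mM PBS-EDTA. Cells counted and stained for Ly6G and F4/80, then analysed by flow cytometry. Eight to 17 animals per group.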

[4] = test system: Mus musculus; test: Antiinflammatory activity in BALB/cJRj mouse air pouch model assessed as decrease in LPS-stimulated monocyte recruitment in air pouch at 2 uM, sc measured after 6 hrs by flow cytometry analysis; format: functional, organism-based; in short: as §3
[5] = test system: Mus musculus; test: Antiinflammatory activity in BALB/cJRj mouse air pouch model assessed as decrease in LPS-stimulated monocyte recruitment in air pouch at 200 uM, sc measured after 6 hrs by flow cytometry analysis (reference value: 1.9); format: functional; in short: as §3
[6] = test system: Macrophage; test: Antiinflammatory activity against LPS-treated human PBMC derived primary macrophages assessed as increase in flattened cell morphology at 10 uM incubated for 24 hrs by scanning electron microscopic analysis; format: functional, cell-based
In short: (§4)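 Human PBMCs isolated from EDTA blood (red cells lysed by hypotonic shock), grown on coverslips in RPMI 1640 + 10% heat-inactivated FBS with 25 ng/mL M-CSF for 24 h at 37 °C, 5% CO2. Non-adherent cells removed, then 24 h stimulation with LPS 10 ng/mL in 0.5% DMSO ± compound. Cells fixed in 2.5% glutaraldehyde, dehydrated in ethanol, dried with HMDS, gold-palladium coated, imaged by FE-SEM at 2 kV.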

[7] = test system: Macrophage; test: Antiinflammatory activity against LPS-induced human PBMC derived primary macrophages assessed as increase in cell size at 10 uM incubated for 24 hrs by scanning electron microscopic analysis; format: functional, cell-based; in short: as §4
[8] = test system: Macrophage; test: Antiinflammatory activity against LPS-treated human PBMC derived primary macrophages assessed as intricate cytoplasm at 10 uM incubated for 24 hrs by scanning electron microscopic analysis; format: functional, cell-based; in short: as §4
[9] = test system: Macrophage; test: Cytotoxicity against human PBMC derived primary macrophages assessed as reduction in cell viability at 10 uM incubated for 24 hrs by LDH assay; format: cell-based
In short: (§5)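 Cell death in human PBMC-derived macrophages (M-CSF 25 ng/mL, 24 h) after 24 h LPS (10 ng/mL, 0.5% DMSO) plus compound at 5–50 µM. LDH activity measured in supernatant with a commercial kit, absorbance at 492 nm corrected at 700 nm. Eight donors.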

[10] = test system: Macrophage; test: Antiinflammatory activity against human PBMC derived primary macrophages assessed as reduction in LPS-induced vesicle number at 10 uM incubated for 24 hrs by scanning electron microscopic analysis; format: functional, cell-based; in short: as §4
[11] = test system: Mus musculus; test: Antiinflammatory activity in BALB/cJRj mouse air pouch model assessed as decrease in LPS-stimulated macrophage recruitment in air pouch at 2 to 200 uM, sc measured after 6 hrs by flow cytometry analysis; format: functional, organism-based; conditions: dose 2-200 µM; in short: as §3
[12] = test system: Macrophage; test: Antiinflammatory activity against human PBMC derived primary macrophages assessed as reduction in LPS-induced IL-1beta level at 50 uM incubated for 24 hrs by ELISA relative to control; format: functional; in short: as §2
[13] = test system: Macrophage; test: Antiinflammatory activity against human PBMC derived primary macrophages assessed as reduction in LPS-induced TNF-alpha level at 5 uM incubated for 24 hrs by ELISA relative to control; format: functional; in short: as §2
[14] = test system: Macrophage; test: Antiinflammatory activity against human PBMC derived primary macrophages assessed as reduction in LPS-induced IL-8 level at 50 uM incubated for 24 hrs by ELISA relative to control; format: functional; in short: as §2
[15] = Lipophilicity, logP of compound; format: physicochemical; conditions: octanol/water
In short: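 LogP calculated with software, not measured.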

[16] = test system: Macrophage; test: Cytotoxicity against human PBMC derived primary macrophages assessed as reduction in cell viability at 5 to 50 uM incubated for 24 hrs by LDH assay; format: cell-based; conditions: dose 5-50 µM; in short: as §5
[17] = test system: Mus musculus; test: Antiinflammatory activity in BALB/cJRj mouse air pouch model assessed as decrease in LPS-stimulated monocyte recruitment in air pouch at 2 to 20 uM, sc measured after 6 hrs by flow cytometry analysis; format: functional, organism-based; conditions: dose 2-20 µM; in short: as §3
[18] = test system: Macrophage; test: Antiinflammatory activity against human PBMC derived primary macrophages assessed as reduction in LPS-induced IL-6 level at 20 uM incubated for 24 hrs by ELISA relative to control; format: functional; in short: as §2
[19] = test system: Macrophage; test: Antiinflammatory activity against human PBMC derived primary macrophages assessed as reduction in LPS-induced IL-6 level at 50 uM incubated for 24 hrs by ELISA relative to control; format: functional; in short: as §2
[20] = test system: Macrophage; test: Antiinflammatory activity against human PBMC derived primary macrophages assessed as reduction in LPS-induced IL-8 level at 20 uM incubated for 24 hrs by ELISA relative to control; format: functional; in short: as §2
[21] = test system: Macrophage; test: Antiinflammatory activity against human PBMC derived primary macrophages assessed as reduction in LPS-induced IL-6 level at 5 uM incubated for 24 hrs by ELISA relative to control; format: functional; in short: as §2
[22] = test system: Macrophage; test: Antiinflammatory activity against human PBMC derived primary macrophages assessed as reduction in LPS-induced cell morphology changes at 50 uM incubated for 24 hrs by scanning electron microscopic analysis; format: functional, cell-based; in short: as §4
[23] = test system: Mus musculus; test: Antiinflammatory activity in BALB/cJRj mouse air pouch model assessed as decrease in LPS-stimulated monocyte recruitment in air pouch at 200 uM, sc measured after 6 hrs by flow cytometry analysis relative to control; format: functional; in short: as §3
[24] = test system: Mus musculus; test: Antiinflammatory activity in BALB/cJRj mouse air pouch model assessed as decrease in LPS-stimulated macrophage recruitment in air pouch at 2 to 20 uM, sc measured after 6 hrs by flow cytometry analysis; format: functional, organism-based; conditions: dose 2-20 µM; in short: as §3
[25] = test system: Macrophage; test: Antiinflammatory activity against human PBMC derived primary macrophages assessed as reduction in LPS-induced TNF-alpha level at 50 uM incubated for 24 hrs by ELISA relative to control; format: functional; in short: as §2
[26] = test system: Macrophage; test: Antiinflammatory activity against human PBMC derived primary macrophages assessed as reduction in LPS-induced IL-1beta level at 20 uM incubated for 24 hrs by ELISA relative to control; format: functional; in short: as §2
[27] = target: T1, 3',5'-cyclic-AMP phosphodiesterase 4B; test: Inhibition of recombinant human PDE-4B expressed in Escherichia coli using cAMP as substrate incubated for 60 mins by PDE4 assay kit method; in short: as §1
[28] = test system: Macrophage; test: Antiinflammatory activity against human PBMC derived primary macrophages assessed as reduction in LPS-induced IL-6 level at 10 uM incubated for 24 hrs by ELISA relative to control; format: functional; in short: as §2

inhibition [1]	SMILES	other results
17.7%	CC1=NN(Cc2ccccc2)C(=O)C(c2c[nH]c3ccccc23)C1 (stereo not given)	
74.6%	O=C(Nc1c(Cl)cncc1Cl)c1ccc(OC(F)F)c(OCC2CC2)c1 [ROFLUMILAST]	inhibition at 10 µM [2]: 10%; fold change (FC) [3]: 3.5; inhibition [4]: inactive; fold change (FC) [5]: 2; Activity [6]: Active; Activity [7]: Active; Activity [8]: Active; Activity [9]: Non-Toxic; Activity [10]: Active; inhibition [11]: inactive
9.8%	CC1=NNC(=O)C(c2c[nH]c3ccc(Br)cc23)C1 (stereo not given)	
8.9%	Cc1cc(-c2c[nH]c3ccc(I)cc23)c(=O)n(Cc2ccccc2)n1	
5.9%	Cc1cc(-c2c[nH]c3ccc(I)cc23)c(=O)[nH]n1	
16.8%	Cc1cc(-c2c[nH]c3ccc(Br)cc23)c(=O)[nH]n1	
12.8%	CC1=NNC(=O)C(c2c[nH]c3ccc(F)cc23)C1 (stereo not given)	
14.2%	Cc1cc(-c2c[nH]c3ccc(Br)cc23)c(=O)n(Cc2ccccc2)n1	
37.5%	COc1ccc2[nH]cc(C3CC(C)=NNC3=O)c2c1 (stereo not given)	
8.7%	CC1=NN(Cc2ccccc2)C(=O)C(c2c[nH]c3ccc(Br)cc23)C1 (stereo not given)	
49.1%	COc1ccc2[nH]cc(-c3cc(C)nn(Cc4ccccc4)c3=O)c2c1	
32.3%	CC1=NNC(=O)C(c2c[nH]c3ccccc23)C1 (stereo not given)	
23.6%	Cc1cc(-c2c[nH]c3ccc(F)cc23)c(=O)[nH]n1	
8.7%	CC1=NN(C)C(=O)C(c2c[nH]c3ccccc23)C1 (stereo not given)	
19.5%	CC1=NNC(=O)C(c2c[nH]c3ccc([N+](=O)[O-])cc23)C1 (stereo not given)	
63.9%	COc1ccc2[nH]cc(-c3cc(C)n[nH]c3=O)c2c1	inhibition at 50 µM [12]: 54%; inhibition at 5 µM [13]: 43%; inhibition at 50 µM [14]: 25%; logP [15]: 0.43; Activity [16]: Non-Toxic; inhibition [17]: Active; inhibition at 20 µM [18]: 28%; inhibition at 50 µM [19]: 21%; inhibition at 20 µM [20]: 16%; inhibition at 5 µM [21]: 16%; Activity [22]: Active; inhibition in vivo at 200 µM [23]: 69%; inhibition [24]: Active; inhibition at 50 µM [25]: 47%; inhibition at 20 µM [26]: 58%; IC50 [27]: 251 nM; inhibition at 10 µM [28]: 23%
38%	CC(C)Cn1c(=O)n(C)c(=O)c2nc[nH]c21	
17.6%	Cc1cc(-c2c[nH]c3ccc(F)cc23)c(=O)n(Cc2ccccc2)n1	
15.3%	Cc1cc(-c2c[nH]c3ccccc23)c(=O)n(C)n1	
13.4%	COc1ccc2[nH]cc(C3CC(C)=NN(C)C3=O)c2c1 (stereo not given)	
45.6%	Cc1cc(-c2c[nH]c3ccccc23)c(=O)[nH]n1	
21.8%	COc1ccc2[nH]cc(-c3cc(C)nn(C)c3=O)c2c1	
2.2%	CC1=NNC(=O)C(c2c[nH]c3ccc(I)cc23)C1 (stereo not given)	
4.5%	CC1=NN(Cc2ccccc2)C(=O)C(c2c[nH]c3ccc(I)cc23)C1 (stereo not given)	
26.8%	Cc1cc(-c2c[nH]c3ccc([N+](=O)[O-])cc23)c(=O)[nH]n1	
9.4%	CC1=NN(Cc2ccccc2)C(=O)C(c2c[nH]c3ccc(F)cc23)C1 (stereo not given)	
28.9%	COc1ccc2[nH]cc(C3CC(C)=NN(Cc4ccccc4)C3=O)c2c1 (stereo not given)	
30.1%	Cc1cc(-c2c[nH]c3ccccc23)c(=O)n(Cc2ccccc2)n1	
